Measured values pooled from the literature.
Protocols differ between the studies behind these lines.
Target: Serine/threonine-protein kinase WNK1 (WNK1, Homo sapiens, UniProt Q9H4A3)

N#Cc1ccc(Nc2ccc3[nH]c(=O)[nH]c3c2)c(Cl)c1
remaining binding (cell-free assay, competition with immobilised ligand; 1 µM): 100%

O=C(Nc1cnn(-c2csc(C(=O)NC3COC3)c2)c1)Nc1ccccc1Cl
remaining activity (enzyme activity, inhibitor; 5 µM): 99.7%

COc1cc(Nc2cnc(C#N)c(O[C@H](C)CN(C)C)n2)ncc1-c1cnn(C)c1
remaining activity (enzyme activity, inhibitor, radiometric; 1 µM): 95%

CN([C@@H]1CCc2c(CC(=O)O)c3cc(S(C)(=O)=O)ccc3n2C1)S(=O)(=O)c1ccc(F)cc1
remaining binding (cell-free assay, competition with immobilised ligand; 1 µM): 95%

CC(C)(C)c1nc(-c2cccc(NS(=O)(=O)c3c(F)cccc3F)c2F)c(-c2ccnc(N)n2)s1
remaining activity (enzyme activity, inhibitor, radiometric; 1 µM): 98%

CO[C@@H](C)c1c(Nc2ccc([C@H](N(C)C(=O)C3CCS(=O)(=O)CC3)C(F)(F)F)cc2)cnc2cc(Cl)nn12
remaining binding (cell-free assay, competition with immobilised ligand; 1 µM): 100%

COc1cc(/C=C/C(=O)CC(=O)/C=C/c2ccc(O)c(OC)c2)ccc1O
activity vs control (enzyme activity, inhibitor; 1 µM): 98%

Nc1ncnc2occ(-c3ccc(NC(=O)Nc4cc(C(F)(F)F)ccc4F)cc3)c12
remaining signal (cell-free assay, inhibitor; 20 µM): 87%

O=C(CSc1nc2nccnc2c(=O)n1CCc1ccccc1)Nc1nccs1
inhibition (enzyme activity, inhibitor; 10 µM): 1%

FC(F)(F)Oc1cccc(-c2cnc3ccc(-c4ccncc4)nn23)c1
activity vs control (enzyme activity, inhibitor, radiometric; 5 µM): 99%

COc1ccc2cc(OCC3(C(=O)O)CN(C(=O)c4ccc(F)cc4)C3)ccc2c1
remaining binding (cell-free assay, competition with immobilised ligand; 1 µM): 84%

C[C@@H]1CCN(c2nccc(-c3cnn4ncccc34)n2)C1
remaining binding (binding; 1 µM): 92%

Cn1cncc1C1=CN(c2ncnc3[nH]cnc23)CCS1
inhibition (enzyme activity, inhibitor, radiometric; 50 nM): 14.1%

O=C(Nc1cnn(-c2csc(C(=O)NC3COC3)c2)c1)Nc1c(F)cccc1Cl
remaining activity (enzyme activity, inhibitor; 5 µM): 93.3%

CN(c1ccnc(CNc2nc(Nc3ccc4c(c3)CC(=O)N4)ncc2C(F)(F)F)n1)S(C)(=O)=O
remaining binding (cell-free assay, competition with immobilised ligand; 1 µM): 87%
